Our source for the cytotoxicity values is ChEMBL document CHEMBL4513216, “Probing the Open Global Health Chemical Diversity Library for Multistage-Active Starting Points for Next-Generation Antimalarials” (ACS Infect Dis, 2020).

This series is described as follows: Toxicity liver stage against HepG2, at 10uM. In kind it is cell-based. The arrangement: test concentration 10 uM, cell line HepG2-A16-CD81EGFP. The following applies: human, HepG2-A16-CD81EGFP cells; read-out: INHIBITION
In short, it runs like this:
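Uninfected HepG2-A16-CD81EGFP cells, 3 × 10^3 per well, 1536-well, plated on prespotted compound at 10 μM final, parasite-free screening media added to match infected plates; puromycin 10 μM positive, DMSO 0.5% negative; run in parallel with 48 h PbLuc assay at 37 °C, 5% CO2; viability by CellTiter-Glo luminescence, normalized to controls.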
Turning to `CCCc1ncc(C(=O)c2ccc(OC)cc2)n1C`, the cytotoxicity at 10 µM came out at 22.3%.
To `COCC(=O)NC[C@H]1C[C@@H]2CCN1C[C@@H]2CN1CCc2ccccc21` belongs 3.29%; to `CC(=O)N1CCC(N2C[C@@H](F)[C@@H](OCc3nc4ncccc4[nH]3)C2)CC1`, 6.1%.
To `COc1ccc2[nH]c(C[C@@H]3C[C@@H](C(C)C)[C@H](CN(C)C)C=C3C)nc2c1` belongs -0.626%.
In the case of `CC1(CO)COC(Cc2ccc(Cl)cc2)=N1` (centres undefined) it was 12.6%.
As to `CC1=Nc2c(c(=O)[nH]n2C2CCOCC2)C(c2cccc(O)c2)S1` (centres undefined), the cytotoxicity at 10 µM was -6.81%.
In the case of `O=C(Cc1cccc(F)c1)N1C[C@H]2CN(Cc3cccnc3)C[C@H]2C1` it was 0.0515%; in that of `CCN1C(=O)CCC12CCCN(CCc1ccccc1)C2` (centres undefined), -0.449%; in that of `CC(C)NC(=O)[C@H]1CCS(=O)(=O)[C@@H]2CN(c3ncccn3)C[C@H]12`, -123%.
Consider `CC(=O)N1CCc2nc3sc(C(N)=O)c(N)c3c(C(F)(F)F)c2C1`, for which the cytotoxicity at 10 µM was 6.28%.
To `CC(=O)c1cccc(-n2nc(C(C)=O)c(C(C)=O)c2C)c1` belongs 4.45%; to `COc1ncccc1C(=O)Nc1nc2c(s1)CN(S(=O)(=O)C1CC1)CC2`, -9.04%.
In the case of `COc1ccccc1S(=O)(=O)N1CCC(Oc2cccnn2)CC1` it was -7.33%; in that of `c1cnc(N2C[C@H]3CCN(c4cccnc4)C[C@H]3C2)nc1`, -14.7%; in that of `O=C(NCC1CC1)C1CN(C(=O)c2cccnc2)CC12CCOCC2` (centres undefined), 3.25%.
In the case of `CCn1cc(Br)c(C(=O)NCc2cccnc2)n1` it was -10.1%.
Consider `Cc1nccn1[C@@H]1CC[C@@H](N(C)S(=O)(=O)c2ccccc2F)[C@H]1O`, for which the cytotoxicity at 10 µM is 1.17%.
In the case of `CC1(C(=O)NC2CCCC2)CCCN(c2ncccn2)C1` (centres undefined) it was -27.3%; in that of `CCS(=O)(=O)N1CCCC(c2ccnc(N(C)C)c2)C1` (centres undefined), -5.16%.
In the case of `COc1ccccc1OCCNC(=O)NCc1nc(C)no1` it was 6.67%; in that of `CCc1cnc(CN(C)C2CCN(c3sccc3C#N)C2=O)s1` (centres undefined), 8.32%.
In the case of `COc1cccc(OC)c1CC(=O)NC(C#N)c1ccsc1` (centres undefined) it was 14.9%.
As to `CCn1c(C)cc(C(=O)N2CCC(Nc3cccnn3)CC2)c1C`, the cytotoxicity at 10 µM is 4.71%.
In the case of `Cc1nc(N2CCN(C(=O)CC3CCCC3)CC2)c2cnn(C)c2n1` it was 6.24%; in that of `CCOCCC1(CNC(=O)c2ccsc2)CCC1`, 7.92%.
In the case of `COc1ncccc1CNC(=O)N1CCC(CNC(C)=O)CC1` it was 3.4%; in that of `Cc1c(C(=O)NCCCC(N)=O)sc2ccc(F)cc12`, 14.6%; in that of `OCC1(NCc2cnc(-c3cccs3)s2)CCOCC1`, -1.99%.
To `CN(Cc1cnn(C)c1)C(=O)c1ccc(=O)n(Cc2ccccc2)n1` belongs -134%; to `CCOc1ncccc1C(=O)N1CCCC(n2nc(C)cc2C)C1` (centres undefined), -5.54%.
As for `NC(=O)N1CC(OCc2cccc3ccccc23)C1`, the cytotoxicity at 10 µM was -0.396%.
In the case of `CCN(C)c1ccc(CNC(=O)c2ccc(NC(N)=O)cc2)cc1F` it was 7.52%; in that of `CC(C)(C(N)=O)S(=O)(=O)c1ccc(Br)cc1`, 4.4%; in that of `CN(CCOc1cccc(CN)c1)C1CCOCC1`, -1.35%.
In the case of `O=C(NCC(O)c1ccc(F)c(F)c1)c1cccnc1OCC(F)(F)F` (centres undefined) it was -10.2%; in that of `O=C(CCc1nccs1)N1CCCC(N2CCNC2=O)C1` (centres undefined), -18.3%; in that of `CCN(Cc1cccnc1)CC1CCCO1` (centres undefined), -10.7%.
In the case of `CCN1CCC(CC(=O)NCCc2nc(N)cc(O)n2)CC1` it was 0.821%.
For the compound `Cc1ncsc1CCN(C)C(=O)C(c1cccnc1)N1CCOCC1` (centres undefined), the cytotoxicity at 10 µM was -6.02%.
As for `O=C1CCOCCN1Cc1ccc(Cl)c(F)c1`, the cytotoxicity at 10 µM was -3.31%.
With `Cc1cccc(C(C(=O)N2CCN(C(=O)c3ccc[nH]3)CC2)N(C)C)c1` (centres undefined), the cytotoxicity at 10 µM was -7.55%.
In the case of `CC1(C)CNC(=O)c2nc(-c3nnc(-c4ccccc4)[nH]3)[nH]c2C1` it was -5.79%; in that of `COCCC1(CO)CCCN(C(=O)c2cc(=O)[nH]c(=O)[nH]2)C1` (centres undefined), -5.16%.
In the case of `CCc1nc2c(c(N(C)Cc3nncn3CCOC)n1)CCNCC2` it was -7.63%.
In the case of `O=c1c2ccccc2cnn1Cc1cncn1C1CC1`, the cytotoxicity at 10 µM was determined as 3.72%.
To `O=C(c1cncc(NCC2COc3ccccc3C2)n1)N1CCCCC1` (centres undefined) belongs 1.64%; to `O=C(C1CCCC1)N1CC[C@]2(O)CCN(Cc3ncccn3)C[C@@H]2C1`, 9.04%; to `CCc1ncc(C(=O)NCCn2c(C)cc(C)nc2=O)cn1`, -1.75%.
In the case of `Cc1scc(C(=O)N2CCC3(CC(=O)NC3=O)C2)c1-c1ccccc1` (centres undefined) it was -17.5%; in that of `Cc1nc(-c2cccc(C(=O)O)c2)cc(C2CCN(C(C)C)C2)n1` (centres undefined), 5.32%; in that of `Cc1cnc(C(=O)N2CCCCC2c2[nH]ncc2S(C)(=O)=O)cn1` (centres undefined), 2.12%.
To `Cc1nnc2n1CCN(Cc1csc(COc3ccccc3)n1)C2` belongs -14.3%; to `CCc1noc(C(C)N2CCN(CCN3CCCC3=O)CC2)n1` (centres undefined), -9.37%.
Regarding `Cc1cccc(NC2CCN(C(=O)Nc3ccc(F)cc3C)CC2)n1`, the cytotoxicity at 10 µM is -11.7%.
In the case of `Cc1ccc(F)c(NC(=O)NCCCn2nc3ccccn3c2=O)c1`, the cytotoxicity at 10 µM is -13.3%.
In the case of `CS(=O)(=O)NCC1CCCN(C(=O)COc2ccc(F)cc2)C1` (centres undefined) it was -6.38%; in that of `CCc1noc(C(C)N2CCN(Cc3ncc(C(C)(C)C)o3)CC2)n1` (centres undefined), -6.62%; in that of `CCNc1cc2c(nn1)CCN(C(=O)c1ccc(NC3CC3)nc1)C2`, -12.3%.
As for `CC(c1ccc(F)c(F)c1)N1CCN(Cc2nccn2C)CC1` (centres undefined), the cytotoxicity at 10 µM was -2.76%.
In the case of `Cn1c(C2CC2)nc2c1CCN(CCS(=O)(=O)c1ccccc1)C2` it was 3.73%; in that of `COC(=O)c1ccc(CN[C@@H]2COC[C@H]2Cc2cc(C)no2)cc1`, -23%.
In the case of `c1cnc2c(c1)cc([C@@H]1CCCO1)n2CCN1CCOCC1` it was -19.7%; in that of `Cc1nc(C2(O)CCCNCC2)sc1CCOc1ccccc1F` (centres undefined), -36.5%.
`CN(C)S(=O)(=O)N1CC[C@]2(C[C@H](Oc3cccnc3)CO2)C1`: the cytotoxicity at 10 µM was -0.465%.
To `Cc1cccc(CN2CCC3(CCCN(C(=O)NC4CC4)C3)C2=O)n1` (centres undefined) belongs 12.2%.
Turning to `Cc1ccoc1C(=O)N1C[C@@H]2[C@@H](C1)OCC(=O)N2Cc1cccnc1`, the cytotoxicity at 10 µM is 9.38%.
With `CO[C@H]1CCN(Cc2cnn(C)c2)[C@@H]2CN(Cc3cccnc3)C[C@H]12`, the cytotoxicity at 10 µM was -4.17%.
Turning to `Cc1ccc(CNS(=O)(=O)C=c2[nH]c(=O)n3cccc3c2=O)cc1`, the cytotoxicity at 10 µM was found to be 6.38%.
In the case of `CN(C)C(=O)CN1C[C@H]2CC[C@@H](C1)N(Cc1cc(F)ccc1F)C2` it was -24%.
